Data on 39 compounds can be found in ChEMBL document CHEMBL1134599, “Design and synthesis of [(2,3-dichlorophenyl)piperazin-1-yl]alkylfluorenylcarboxamides as novel ligands selective for the dopamine D3 receptor subtype” (J Med Chem, 2001).

The target of one experiment is D(2) dopamine receptor (Homo sapiens, UniProt P14416). Kind of experiment: Binding affinity at human dopamine receptor D2. In short, it runs like this: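 Membranes from CHO cells expressing cloned D2 receptor (labelled primate in methods). Compounds tested at 0.1 nM–10 µM in duplicate with 0.1 nM [3H]YM-09151-2 and 40 µg membrane protein. Buffer was 50 mM Tris pH 7.4 with 120 mM NaCl, bacitracin and aprotinin. Incubated 2 h at room temperature, then filtered on PEI-treated GF/C. Nonspecific binding defined with 10 µM spiperone. IC50 converted to Ki by Cheng-Prusoff. 2–3 independent experiments.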

For another experiment, the target named is T1, D(4) dopamine receptor (Homo sapiens, UniProt P21917).
T1 sequence (P21917 whole entry): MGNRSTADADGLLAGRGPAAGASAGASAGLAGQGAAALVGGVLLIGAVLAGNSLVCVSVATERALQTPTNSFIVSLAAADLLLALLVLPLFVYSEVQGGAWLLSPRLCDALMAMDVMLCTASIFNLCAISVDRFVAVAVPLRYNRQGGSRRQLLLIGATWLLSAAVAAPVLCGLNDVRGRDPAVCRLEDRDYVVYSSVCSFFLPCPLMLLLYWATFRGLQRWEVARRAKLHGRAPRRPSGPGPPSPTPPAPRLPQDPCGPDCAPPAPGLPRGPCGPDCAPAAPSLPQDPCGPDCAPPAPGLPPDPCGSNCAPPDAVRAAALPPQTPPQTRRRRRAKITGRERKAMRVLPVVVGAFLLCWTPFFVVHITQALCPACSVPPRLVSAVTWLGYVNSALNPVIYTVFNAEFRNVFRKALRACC
Kind of experiment: Binding affinity at human dopamine receptor D4. In short, it runs like this:
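Membranes from CHO cells expressing cloned human D4 receptor, prepared in HEPES buffer with protease inhibitors. Compounds tested at 0.1 nM–10 µM in duplicate with 0.1 nM [3H]YM-09151-2 and 40 µg protein, in 50 mM Tris pH 7.4 with 120 mM NaCl. Incubated 2 h at room temperature, then filtered and counted by scintillation. Nonspecific binding defined with 10 µM spiperone. Ki from IC50 by Cheng-Prusoff. 2–3 independent experiments.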

For another experiment, the target named is D(3) dopamine receptor (Homo sapiens, UniProt P35462). Kind of experiment: Binding affinity at dopamine receptor D3.
Experiment [1] is described as follows: Binding affinity at human dopamine receptor D2.

Sequence of D(2) dopamine receptor (P14416 whole entry): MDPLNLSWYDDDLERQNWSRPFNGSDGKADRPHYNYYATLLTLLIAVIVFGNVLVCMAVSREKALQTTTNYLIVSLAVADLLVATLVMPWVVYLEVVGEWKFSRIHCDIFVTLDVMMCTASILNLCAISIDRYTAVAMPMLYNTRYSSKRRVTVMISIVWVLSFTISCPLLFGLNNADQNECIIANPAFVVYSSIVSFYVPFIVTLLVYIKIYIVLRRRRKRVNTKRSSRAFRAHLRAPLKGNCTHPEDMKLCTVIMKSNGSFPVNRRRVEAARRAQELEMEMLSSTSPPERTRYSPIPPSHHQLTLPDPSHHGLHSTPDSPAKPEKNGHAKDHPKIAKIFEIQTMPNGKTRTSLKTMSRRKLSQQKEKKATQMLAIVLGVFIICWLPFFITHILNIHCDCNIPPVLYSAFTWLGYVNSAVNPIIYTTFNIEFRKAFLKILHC
Sequence of D(3) dopamine receptor (P35462 whole entry): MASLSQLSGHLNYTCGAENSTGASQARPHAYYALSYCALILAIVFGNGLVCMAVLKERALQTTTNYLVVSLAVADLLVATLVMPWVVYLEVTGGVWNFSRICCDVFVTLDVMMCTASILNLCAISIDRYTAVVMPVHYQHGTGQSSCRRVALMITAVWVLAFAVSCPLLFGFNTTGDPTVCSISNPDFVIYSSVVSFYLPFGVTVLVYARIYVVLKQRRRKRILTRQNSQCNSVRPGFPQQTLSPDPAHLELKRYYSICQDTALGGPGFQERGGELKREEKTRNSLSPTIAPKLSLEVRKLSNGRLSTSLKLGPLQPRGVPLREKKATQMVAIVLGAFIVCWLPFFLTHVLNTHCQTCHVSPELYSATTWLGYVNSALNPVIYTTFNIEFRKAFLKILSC

On to `Clc1cccc(C(OC2CC3CCC(C2)N3CCCc2ccccc2)c2ccccc2)c1` (stereo not given), for which the inhibitory constant (Ki) (commonly a measure of affinity in units of concentration, obtained from inhibition or displacement) at D(2) dopamine receptor was determined as 59 nM; at D(4) dopamine receptor, 222 nM; at D(3) dopamine receptor, 72.7 nM.

In turn, `CCN(CC)CCOCCOC1(c2ccccc2)CCCC1` returned a Ki at D(3) dopamine receptor of 6100 nM.

Regarding `O=C(NCCCN1CCN(c2cccc(Cl)c2Cl)CC1)c1cccc2c1Cc1ccccc1-2`, the inhibition constant Ki on D(2) dopamine receptor is 1680 nM; on D(4) dopamine receptor, 326 nM; at D(3) dopamine receptor, 170 nM.

With `O=C(NCCCN1CCN(c2ccccc2)CC1)c1ccc2c(c1)Cc1ccccc1-2`, the results for the inhibition constant Ki on D(2) dopamine receptor, at D(4) dopamine receptor and at D(3) dopamine receptor were 825 nM, 679 nM and 1460 nM, respectively.

As to `C[C@@H]1CN(CCCN(c2ccccc2)c2ccccc2)C[C@H](C)N1CCCc1ccccc1`, the Ki on D(3) dopamine receptor was greater than 5000 nM.

On to `Fc1ccc(C(OC2CC3CCC(C2)N3Cc2cc3ccccc3[nH]2)c2ccc(F)cc2)cc1` (stereo not given), for which the inhibition constant (Ki) at D(2) dopamine receptor stood at 218 nM; at D(4) dopamine receptor it was 172 nM; on D(3) dopamine receptor, 53.2 nM.

As to `OC1CCc2c(c3ccccc3n2CCCN2CCN(c3ccccc3)CC2)C1` (stereo not given), the inhibitory constant (Ki) is 180 nM at D(2) dopamine receptor, greater than 4000 nM at D(4) dopamine receptor and 4010 nM at D(3) dopamine receptor.

`C[C@@H]1CN(CCCn2c3ccccc3c3ccccc32)C[C@H](C)N1C` had an inhibition constant (Ki) at D(3) dopamine receptor greater than 8000 nM.

As to `O=C(NCCCN1CCN(c2ccccc2)CC1)c1cccc2c1Cc1ccccc1-2`, the Ki at D(2) dopamine receptor turned out to be 473 nM; at D(4) dopamine receptor, 791 nM; on D(3) dopamine receptor, 430 nM.

On to `O=C(NCCCCN1CCN(c2cccc(Cl)c2Cl)CC1)c1ccc2c(c1)-c1ccccc1C2`, for which the inhibition constant Ki at D(2) dopamine receptor is 217 nM; on D(4) dopamine receptor, greater than 5000 nM; at D(3) dopamine receptor, 1.4 nM.

With `Fc1ccc(C(OCCOC2CC3CCC(C2)N3)c2ccc(F)cc2)cc1` (stereo not given), the Ki was 1120 nM on D(2) dopamine receptor, greater than 4000 nM on D(4) dopamine receptor and 2520 nM on D(3) dopamine receptor.

Consider `Clc1ccccc1N1CCN(CCCn2c3ccccc3c3ccccc32)CC1`, for which the inhibition constant (Ki) on D(3) dopamine receptor is greater than 4000 nM.

`C[C@@H]1CN(CCCn2c3ccccc3c3ccccc32)C[C@H](C)N1CCCc1ccccc1` registered a Ki on D(3) dopamine receptor greater than 4000 nM.

Turning to `Fc1ccc(C(OC2CC3CCC(C2)N3Cc2cccc3ccccc23)c2ccc(F)cc2)cc1` (stereo not given), the figures for the Ki at D(2) dopamine receptor, at D(4) dopamine receptor and at D(3) dopamine receptor were 379 nM, 120 nM and 112 nM, respectively.

Turning to `Fc1ccc(C(OC2CC3CCC(C2)N3Cc2ccccc2)c2ccc(F)cc2)cc1` (stereo not given), the Ki stood at 132 nM on D(2) dopamine receptor, 640 nM at D(4) dopamine receptor and 63.3 nM on D(3) dopamine receptor.

In the case of `Fc1ccc(C(O[C@H]2C[C@H]3CC[C@@H](C2)N3CCCCc2ccccc2)c2ccc(F)cc2)cc1`, the Ki at D(2) dopamine receptor was 81.3 nM; at D(4) dopamine receptor, 68.1 nM; at D(3) dopamine receptor, 13.8 nM.

Consider `Fc1ccc(C(OC2CC3CCC(C2)N3Cc2ccc(Cl)c(Cl)c2)c2ccc(F)cc2)cc1` (stereo not given), for which the figures for the inhibitory constant (Ki) at D(2) dopamine receptor, on D(4) dopamine receptor and on D(3) dopamine receptor were 625 nM, 349 nM and 277 nM, respectively.

In the case of `O=C(NCCCCN1CCN(c2cccc(Cl)c2Cl)CC1)c1cccc2c1-c1ccccc1C2=O`, the Ki on D(2) dopamine receptor was 89 nM; at D(4) dopamine receptor, 1850 nM; at D(3) dopamine receptor, 1.4 nM.

As to `O=C(NCCCN1CCN(c2ccccc2)CC1)C1c2ccccc2-c2ccccc21`, the inhibition constant (Ki) came to 606 nM at D(2) dopamine receptor, 2170 nM at D(4) dopamine receptor and 340 nM on D(3) dopamine receptor.

On to `O=C1c2ccccc2C(=O)N1CCCCCN1CCN(c2cccc(Cl)c2Cl)CC1`, for which the results for the inhibition constant Ki on D(2) dopamine receptor, at D(4) dopamine receptor and on D(3) dopamine receptor were 11 nM, 105 nM and 7.8 nM, respectively.

Take `O=C(NCCCCN1CCN(c2cccc(Cl)c2Cl)CC1)C1c2ccccc2-c2ccccc21`: the values for the Ki on D(2) dopamine receptor, at D(4) dopamine receptor and at D(3) dopamine receptor were 10 nM, 391 nM and 19 nM, respectively.

On to `CN1[C@@H]2CC[C@H]1C[C@@H](OC(c1ccc(Cl)cc1)c1ccc(Cl)cc1)C2`, for which the affinity on D(3) dopamine receptor, expressed as Ki, was 220 nM.

Take `O=C(NCCCN1CCN(c2cccc(Cl)c2Cl)CC1)c1cccc2c1-c1ccccc1C2=O`: the Ki was found to be 512 nM on D(2) dopamine receptor, 3990 nM on D(4) dopamine receptor and 36 nM at D(3) dopamine receptor.

Take `CN1C2CCC1CC(OC(c1ccccc1)c1ccc(Cl)cc1)C2` (stereo not given): the Ki at D(2) dopamine receptor amounted to 1740 nM; at D(4) dopamine receptor, 1000 nM; on D(3) dopamine receptor, 5380 nM.

At D(3) dopamine receptor, `C[C@@H]1CN(CCCn2c3ccc(Br)cc3c3cc(Br)cc(Br)c32)C[C@@H](C)N1` returned an inhibitory constant (Ki) greater than 8000 nM.

As for `C[C@@H]1CN(CCCn2c3ccccc3c3cc(N)ccc32)C[C@H](C)N1`, at D(3) dopamine receptor, the Ki was greater than 8000 nM.

In the case of `CN1C2CCC1CC(OC1c3ccccc3Cc3ccccc31)C2` (stereo not given), the inhibition constant Ki on D(2) dopamine receptor was 672 nM; on D(4) dopamine receptor, 541 nM; at D(3) dopamine receptor it was 193 nM.

On to `O=C(NCCCN1CCN(c2ccccc2)CC1)c1cccc2c1-c1ccccc1C2=O`, for which the Ki on D(2) dopamine receptor came to 777 nM; at D(4) dopamine receptor it was 1380 nM; on D(3) dopamine receptor, 430 nM.

Compound `O=C(NCC1c2ccccc2-c2ccccc21)C1CCNCC1` yielded an inhibition constant Ki at D(3) dopamine receptor greater than 8000 nM.

Turning to `C[C@@H]1CN(CCCN(c2ccccc2)c2ccccc2)C[C@H](C)N1`, the Ki on D(3) dopamine receptor is greater than 8000 nM.

Take `Fc1ccc(C(OCCN2C3CCC2CC(OC(c2ccc(F)cc2)c2ccc(F)cc2)C3)c2ccc(F)cc2)cc1` (stereo not given): the results for the Ki at D(2) dopamine receptor, on D(4) dopamine receptor and at D(3) dopamine receptor were 927 nM, 868 nM and 214 nM, respectively.

At D(3) dopamine receptor, `c1ccc(N2CCN(CCCn3c4ccccc4c4ccccc43)CC2)cc1` came in with an inhibition constant Ki of 2420 nM.

At D(3) dopamine receptor, `C=CCN1C2CCC1CC(OC(c1ccc(F)cc1)c1ccc(F)cc1)C2` (stereo not given) yielded a Ki of 130 nM. Against the preceding compound, the Ki is about 19-fold lower.

In the case of `O=C(NCCCCN1CCN(c2cccc(Cl)c2Cl)CC1)c1ccc2c(c1)-c1ccccc1-2`, the Ki is greater than 5000 nM on D(4) dopamine receptor and […] in experiment [1].

Consider `O=C(NCCCN1CCN(c2cccc(Cl)c2Cl)CC1)c1ccc2c(c1)Cc1ccccc1-2`, for which the Ki on D(2) dopamine receptor was found to be 2570 nM; at D(4) dopamine receptor, 350 nM; on D(3) dopamine receptor it was 110 nM.

Regarding `O=C(NCCCCCN1CCN(c2cccc(Cl)c2Cl)CC1)c1cccc2c1-c1ccccc1C2=O`, the figures for the Ki at D(2) dopamine receptor, at D(4) dopamine receptor and on D(3) dopamine receptor were 5 nM, 530 nM and 28 nM, respectively.

Consider `O=C(NCCCN1CCN(c2cccc(Cl)c2Cl)CC1)C1c2ccccc2-c2ccccc21`, for which the Ki came to 414 nM at D(2) dopamine receptor, 1140 nM on D(4) dopamine receptor and 24 nM at D(3) dopamine receptor.

Regarding `O=C1c2ccccc2C(=O)N1CCCCN1CCN(c2cccc(Cl)c2Cl)CC1`, the Ki was 120 nM at D(2) dopamine receptor, 368 nM on D(4) dopamine receptor and 4.1 nM at D(3) dopamine receptor.

On to `CN1C2CCC1CC(OC(c1ccc(F)cc1)c1ccc(F)cc1)C2` (stereo not given) [DIFLUOROBENZTROPINE], for which the Ki on D(3) dopamine receptor is 145 nM.
